Screening results from PubChem BioAssay.
A selection: hits, their analogues and other compounds. The true share with any hit is near 2.4%.
MC4R ag barr – activates human MC4R beta-arrestin recruitment; actives 0.98% (n = 360,000); P32245; U2OS MC4R beta-arrestin complementation, luminescence; percent of melanotan II response, DMSO zero; activation, % at 8.9 µM; AID 540308;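 active means activation above a per-plate cutoff, the mean activation of sample wells on that plate plus 3 SD, cut at about 8% in these data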
NTR1 ag – activates human neurotensin receptor 1; P30989; NTR1-U2OS beta-arrestin-GFP spot imaging, agonist mode; actives 0.17% (n = 330,000); activation, % at 20 µM; AID 493036;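 active means activation at or above 40% of the spot to cytoplasm intensity ratio, with at least 20 cells analyzed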;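 further: 0% = DMSO without peptide and 100% = 100 nM NTR1 peptide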
Target sequence (P30989 whole entry, looked up): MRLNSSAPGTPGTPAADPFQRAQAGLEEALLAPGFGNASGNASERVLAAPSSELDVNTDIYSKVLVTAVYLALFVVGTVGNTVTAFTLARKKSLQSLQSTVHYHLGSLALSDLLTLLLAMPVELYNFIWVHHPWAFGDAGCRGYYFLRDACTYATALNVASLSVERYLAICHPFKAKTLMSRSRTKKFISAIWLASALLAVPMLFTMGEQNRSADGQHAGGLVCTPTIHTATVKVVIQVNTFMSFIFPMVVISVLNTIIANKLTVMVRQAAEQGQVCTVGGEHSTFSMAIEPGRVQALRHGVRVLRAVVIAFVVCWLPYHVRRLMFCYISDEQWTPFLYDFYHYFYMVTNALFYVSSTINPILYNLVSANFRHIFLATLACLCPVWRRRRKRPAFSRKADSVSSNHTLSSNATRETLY
MC4R antagonist – antagonists of human melanocortin 4 receptor (MC4R). inhibition, % at 6.5 µM. actives 0.48% (n = 360,000). MC4R-expressing cells, MTII-stimulated cAMP, LANCE TR-FRET;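 active means inhibition above its plate's cutoff, the mean of tested wells on that plate plus 3 SD, cut at about 29% in these data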;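 further: 0% = Melanotan II alone and 100% = Melanotan II plus saturating MCL0020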
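Test system: U2OS cells stably expressing human melanocortin 4 receptor (MC4R); also added: Melanotan II challenge; compound: 6.5 µM single dose; timing: 30-min compound preincubation, 1-h Melanotan II challenge, 1-h detection, room temperature; signal: Eu-cAMP/anti-cAMP TR-FRET, emission 671 nm; repeats: one well per compound, no replicates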
TAG inh – triacylglycerol accumulation inhibition | actives 0.66% (n = 230,000) | H9c2 cells, Nile Red lipid (TAG) fluorescence; cells loaded with 200 µM oleic acid | AID 651582 | inhibition, % at 12.5 µM;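 active means pattern-corrected inhibition of lipid staining of at least 50% with the nuclear-stain viability signal not falling by more than 50%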;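 further: 0% = DMSO wells and 100% = triacsin C control wells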
aDG glyco up – alpha-DG glycosylation activation. Pro5-aDG cells, alpha-DG glycosylation AlphaScreen (IIH6); 0% Pro5, 100% B10-LARGE cell signal. activation, % at 10 µM. actives 0.22% (n = 360,000);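 active means activation of at least 8% versus controls, or a plate z-score of at least 8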;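 further: Pro5 are CHO cells carrying HIG-tagged alpha-DG that lacks glycosylation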
TbMetRS inhib – Trypanosoma brucei MetRS inhibition; inhibition, % at 11.9 µM; actives 0.4% (n = 360,000); purified T. brucei MetRS, ATP depletion, Kinase-Glo luminescence;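 active means inhibition above a per-plate cutoff of the control wells' mean inhibition plus 3 SD, cut at about 5.5% in these data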;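 further: 0% = DMSO wells median and 100% = median of wells with control inhibitor compound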
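Material – parasite MetRS enzyme · Medium – HEPES-MgCl2-KCl buffer plus DTT, spermine, BSA, pyrophosphatase · Reagent – ATP, methionine and E. coli bulk tRNA substrates · Times – 15 min enzyme-compound preincubation, 2 h reaction, 10 min detection, 25 °C · Measured by – luminescence of leftover ATP · Evaluation – percent inhibition relative to median high and low control wells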
TAG conf – confirmation of triacylglycerol accumulation inhibitors | shares compounds with TAG inh | H9c2 lipid accumulation, Nile Red fluorescence; cells loaded with 200 µM oleic acid | inhibition, % at 12.5 µM | actives 71% (n = 990) | AID 651629;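 active means mean inhibition across replicates of 40% or more; inactive means mean inhibition below 40%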;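 further: plate controls were DMSO only wells for no effect and Triacsin C treated wells for full effect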
* marks the source's active call; other numbers are inactive results; x = not tested or not shown; ! = a repeat was not active.

SMILES	MC4R ag barr	NTR1 ag	MC4R antagonist	TAG inh	aDG glyco up	TbMetRS inhib	TAG conf
CC(=O)Nc1ccc(/C(C)=N/NC(=O)c2ccc(COc3ccccc3Cl)o2)cc1	0	2	13	18	0	0	x
COC(=O)[C@]1(C)N[C@H](c2ccc(-c3ccc(Cl)c(Cl)c3)c(OC)c2)[C@@H]2C(=O)N(C)C(=O)[C@@H]21	-3	13	15	51*	1	0	36
CC(C)N(C(=O)[C@H]1C[C@H](CC(=O)NCc2cccc(C(F)(F)F)c2)C(=O)N2CCc3c([nH]c4ccc(Cl)cc34)[C@]12C)C(C)C	0	20	-4	57*	0	0	82*
COc1cc(C(CCN2CCCCC2)c2c(OC)cc(OC)c3c(-c4ccccc4)cc(=O)oc23)cc(OC)c1OC (configuration not stated)	-2	26	7	58*	2	0	52*
COC(=O)C[C@@H]1C=C[C@@H](NS(=O)(=O)c2ccc(OC)cc2)[C@@H](CO)O1	x	x	x	x	0	0	x
c1ccc(N=NC2=NN(c3ccccc3)CS2)cc1	-5	x	0	96*	0	0	113*
COc1ccccc1NC(=O)N1CCC(c2nc3cc(C)c(C)cc3[nH]2)CC1	-2	1	-10	51*	0	-1	45*
Cc1ccc(S(=O)(=O)N(C)C[C@@H]2OCc3cn(nn3)CCCC(=O)N([C@H](C)CO)C[C@H]2C)cc1	x	x	x	x	0	-1	x
CC(=O)Oc1ccccc1Cn1c(C)c(C(=O)NCc2cccc([N+](=O)[O-])c2)sc1=O	-1	x	-4	-3	0	0	x
CC(C)C[C@H]1CN(CCCC[C@@H]2CNC(=O)C(=O)N2Cc2ccccc2)C(=O)C(=O)N1Cc1ccccc1	x	x	x	x	0	0	x
O=S(=O)(c1ccc(OCC(O)CNC23CC4CC(CC(C4)C2)C3)c(Cl)c1)N1CCOCC1 (configuration not stated)	0	2	-5	59*	2	0	31
CCC(=O)N[C@H]1CC[C@@H](CCn2cc(C3CC3)nn2)O[C@@H]1CO	x	x	x	x	0	0	x
O=[N+]([O-])c1ccccc1/C=C/C=N/Nc1ccc(S(=O)(=O)Nc2ccc(Cl)cc2)cc1[N+](=O)[O-]	-5	3	3	58*	0	-1	52*
Cc1ccc(Cc2nnc(SCC(=O)Nc3ccccc3)n(N)c2=O)cc1	-2	1	9	52*	0	0	62*
CC1(C)CC(=O)C2=C(C1)Oc1nc3ccccc3cc1C2C(C#N)C#N (configuration not stated)	-1	2	7	81*	0	0	60*
CCCS(=O)(=O)NC(=O)C1(C)CCN(C(=O)c2ccc3ccccc3c2)C1 (configuration not stated)	0	x	-1	-1	0	0	x
CCOC(=O)[C@]12CCCC=C1N(Cc1cccc3ccccc13)C(=O)[C@H](CC(=O)NCc1cccs1)C2	x	x	x	x	0	0	x
O=C(c1cnn2c1NC(c1ccc(Br)cc1)CC2C(F)(F)F)N1CCN(C23CC4CC(CC(C4)C2)C3)CC1 (configuration not stated)	0	-1	9	54*	0	0	55*
COc1cc(NC(=O)c2csc(N)n2)cc(C(=O)Nc2cccc(C(F)(F)F)c2)c1	-1	2	-2	59*!	0	-1	50*
Cc1ccc(-c2cc(=O)c3cc(F)ccc3[nH]2)cc1	0	2	0	x	0	0	x
C=CC[C@@H](CC(=O)N[C@H](CO)Cc1ccccc1)C(=O)N[C@H](COC(=O)[C@@H](CC=C)Cc1ccc(F)cc1)C(C)(C)C	2	14	8	95*	1	-1	38
CCc1c(C2(O)CCCCC2)[nH]c2cnccc12	-1	2	5	51*	0	0	13
COc1ccc(-c2cnnc(N/N=C/c3ccc(-c4ccc([N+](=O)[O-])cc4)o3)n2)cc1	-2	x	1	63*	0	0	61*
CCC(CC)C(C(=O)NCc1ccccc1)N1CCN(C(=O)C2CCCO2)CC1 (configuration not stated)	x	x	x	x	0	-1	x
COc1cc(C)c2sc3ccccc3c(=O)c2c1NCCN(C)C	1	x	-4	70*	0	0	64*
SMILES	MC4R ag barr	NTR1 ag	MC4R antagonist	TAG inh	aDG glyco up	TbMetRS inhib	TAG conf
CSc1ccc(Cn2c(C)c(C(=O)NCc3ccc4c(c3)OCCO4)sc2=O)cc1	0	x	9	-5	0	0	x
Cc1cc(C)c2nc(NC(=O)c3ccc([N+](=O)[O-])o3)sc2c1	-2	9	2	64*	0	0	70*
Oc1ccccc1-c1nc(NCc2cccnc2)c2ccccc2n1	-3	5	-2	-8	0	0	x
CCOC(=O)[C@]12CCC=C1N(Cc1ccc(Cl)cc1Cl)C(=O)[C@H](CC(=O)NCc1ccc(OC)c(OC)c1)C2	x	x	x	x	0	-1	x
C[C@H](O)CNC(=O)c1[nH]cnc1C(=O)Nc1cccc(Cl)c1	0	x	6	6	0	-1	x
CCCCCCCCN1C(=O)[C@H](CC(=O)NCc2ccc(C)o2)C[C@@]2(C(=O)OC)CCCCC=C12	x	x	x	x	0	0	x
Nc1ncnc2c1ncn2C1C=C(CO)C(O)C1O (configuration not stated)	-1	x	-4	75*	0	0	76*
O=C(Nc1ccc2nsnc2c1)c1cccs1	-1	1	-15	3	0	0	x
COc1cccc(CNc2nc3cc(-c4ccccc4C)sc3c(=O)n2C)c1OC	1	x	8	-6	0	0	x
COc1ccc(C2NCCc3c2[nH]c2ccccc32)cc1CSc1nc2ccccc2s1 (configuration not stated)	8	x	13	57*	1	-1	51*
CCOc1cccc(-c2cnc3cccnn23)c1	3	x	1	12	0	0	x
CC(O)CNc1ncnc2nc[nH]c12 (configuration not stated)	0	0	-2	10	0	0	x
CC(=O)c1cccc(Oc2ncccn2)c1	1	1	12	x	0	0	x
CCCCNC(=O)c1nc(C2CCN(S(=O)(=O)c3cccc(C(F)(F)F)c3)CC2)oc1-c1ccccc1	x	x	x	x	0	0	x
